For test [1], the system named is HL-60. Description: Cytotoxicity against human HL-60 cells assessed as reduction in cell viability incubated for 48 hrs by WST-1 assay. The class given is functional, cell-based. Particulars: HL-60, 48 h. The gist of the method:
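HL-60 promyelocytic leukaemia cells, with proliferation read out by WST-1; activity expressed as IC50.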
In general terms: Tetrazolium assays rely on reduction of a dye to a coloured formazan, in cell work by metabolically active cells.

The test system of test [2] is HCT-116. Description: Cytotoxicity against human HCT-116 cells assessed as reduction in cell viability incubated for 48 hrs by MTT assay. The class given is functional, cell-based. To be noted: HCT-116, 48 h. The gist of the method:
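Antiproliferative test on HCT-116 colon tumour cells, read out by MTT; activity expressed as IC50.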

This is an account of results in ChEMBL document CHEMBL4715744, “Concise synthesis of carbazole-1,4-quinones and evaluation of their antiproliferative activity against HCT-116 and HL-60 cells” (Eur J Med Chem, 2016).

As for `O=C1C=CC(=O)c2c1[nH]c1ccccc21`, the IC50 in test [1] came to 1000 nM; in test [2], 763 nM.

As to `CC1=CC(=O)c2[nH]c3ccc(C(F)(F)F)cc3c2C1=O`, the values for the IC50 in test [1] and in test [2] were 1130 nM and 921 nM, respectively.

On to `CC1=CC(=O)c2[nH]c3ccc(F)cc3c2C1=O`, for which the IC50 was found to be 4400 nM in test [1] and 2700 nM in test [2].

For the compound `COc1cc2[nH]c3c(c2cc1OC)C(=O)C(C)=CC3=O`, the figures for the IC50 in test [1] and in test [2] were 8950 nM and 4090 nM, respectively.

Take `CC1=CC(=O)c2[nH]c3cc(Cl)ccc3c2C1=O`: the 50% inhibitory concentration (IC50) in test [1] is > 10000 nM; in test [2] it was 895 nM.

`COCn1c2c(c3ccccc31)C(=O)C=C(C)C2=O`: the half-inhibitory concentration (IC50) in test [1] and in test [2] was > 10000 nM in each case.

For `COc1cc(OC)c2c3c([nH]c2c1)C(=O)C=C(C)C3=O`, the concentration for half-maximal inhibition (IC50) was 7260 nM in test [1] and > 10000 nM in test [2].

As for `COCn1c2c(c3ccccc31)C(=O)C=CC2=O`, the concentration for half-maximal inhibition (IC50) in test [1] came to 1380 nM; in test [2], 1310 nM.

On to `CC1=CC(=O)c2[nH]c3cc([N+](=O)[O-])ccc3c2C1=O`, for which the IC50 in test [1] is 1580 nM; in test [2], 1370 nM.

With `COc1cc(OC)c2[nH]c3c(c2c1)C(=O)C(C)=CC3=O`, the values for the 50% inhibitory concentration (IC50) in test [1] and in test [2] were 3820 nM and 3600 nM, respectively.

As to `CC1=CC(=O)c2[nH]c3cc(C)ccc3c2C1=O`, the half-inhibitory concentration (IC50) in test [1] stood at 6930 nM; in test [2] it was 1000 nM.

On to `COc1ccc(OC)c2c3c([nH]c12)C(=O)C=C(C)C3=O`, for which the values for the IC50 in test [1] and in test [2] were 2270 nM and 1840 nM, respectively.

Turning to `CC1=CC(=O)c2[nH]c3ccc([N+](=O)[O-])cc3c2C1=O`, the IC50 in test [1] amounted to 1030 nM; in test [2] it was 569 nM.

On to `CC1=CC(=O)c2[nH]c3cc(F)ccc3c2C1=O`, for which the values for the IC50 in test [1] and in test [2] were 1470 nM and 1000 nM, respectively.

Consider `COc1ccc2[nH]c3c(c2c1OC)C(=O)C(C)=CC3=O`, for which the IC50 in test [1] and in test [2] was > 10000 nM throughout.

With `CC1=CC(=O)c2[nH]c3cc4ccccc4cc3c2C1=O`, the concentration for half-maximal inhibition (IC50) was 5270 nM in test [1] and > 10000 nM in test [2].

With `CC1=CC(=O)c2[nH]c3cc(C(F)(F)F)ccc3c2C1=O`, the concentration for half-maximal inhibition (IC50) in test [1] was 6020 nM; in test [2], > 10000 nM.

In the case of `COCn1c2c(c3ccccc31)C(=O)C(C)=CC2=O`, the IC50 came to 3920 nM in test [1] and 6490 nM in test [2].

On to `CC1=CC(=O)c2[nH]c3ccc4ccccc4c3c2C1=O`, for which the IC50 in test [1] and in test [2] was > 10000 nM throughout.

For the compound `CC1=CC(=O)c2[nH]c3ccc(C)cc3c2C1=O`, the 50% inhibitory concentration (IC50) was > 10000 nM in test [1] and 2030 nM in test [2].

Turning to `COc1ccc2[nH]c3c(c2c1)C(=O)C(C)=CC3=O`, the IC50 in test [1] stood at 3410 nM; in test [2] it was 1600 nM.

As for `COc1ccc2c3c([nH]c2c1)C(=O)C=C(C)C3=O`, the half-maximal inhibitory concentration (IC50) in test [1] stood at 1750 nM; in test [2], 992 nM.

In the case of `CC1=CC(=O)c2[nH]c3ccc(Cl)cc3c2C1=O`, the results for the IC50 in test [1] and in test [2] were 1280 nM and 2210 nM, respectively.

`CC1=CC(=O)c2[nH]c3ccccc3c2C1=O` [MURRAYAQUINONE A]: the IC50 worked out at 3020 nM in test [1] and 3720 nM in test [2].

Usually IC50 stands for the concentration needed to halve the response being measured.
